Test results published in ChEMBL document CHEMBL5338819, “Tuning the Metabolic Stability of Visual Cycle Modulators through Modification of an RPE65 Recognition Motif” (J Med Chem, 2023).
Calls of active or inactive are those of the source. The rule behind the calls is not given here.

Key:
[1] = biological target: Retinoid isomerohydrolase (Bos taurus, UniProt Q28175); experiment: Inhibition of RPE65 in bovine microsomes assessed as reduction on 11-cis-retinol production incubated for 1 hr by HPLC analysis; parameters: species or system Microsome
[2] = biological target: Retinoid isomerohydrolase (Bos taurus) (UniProt Q28175); experiment: Inhibition of RPE65 in bovine microsomes assessed as reduction on 11-cis-retinol production at 0.5 to 50 uM incubated for 1 hr by HPLC analysis; details: Microsome, dose 0.5-50 µM
[3] = biological target: T1, Retinoid isomerohydrolase (Mus musculus) (UniProt Q91ZQ5); experiment: In vivo inhibition of RPE65 in BALB/cJ mouse eye by measuring 11-cis-retinal level per eye at 10 mg/kg,ip administrated by HPLC analysis; format: functional, organism-based
T1 sequence (whole entry): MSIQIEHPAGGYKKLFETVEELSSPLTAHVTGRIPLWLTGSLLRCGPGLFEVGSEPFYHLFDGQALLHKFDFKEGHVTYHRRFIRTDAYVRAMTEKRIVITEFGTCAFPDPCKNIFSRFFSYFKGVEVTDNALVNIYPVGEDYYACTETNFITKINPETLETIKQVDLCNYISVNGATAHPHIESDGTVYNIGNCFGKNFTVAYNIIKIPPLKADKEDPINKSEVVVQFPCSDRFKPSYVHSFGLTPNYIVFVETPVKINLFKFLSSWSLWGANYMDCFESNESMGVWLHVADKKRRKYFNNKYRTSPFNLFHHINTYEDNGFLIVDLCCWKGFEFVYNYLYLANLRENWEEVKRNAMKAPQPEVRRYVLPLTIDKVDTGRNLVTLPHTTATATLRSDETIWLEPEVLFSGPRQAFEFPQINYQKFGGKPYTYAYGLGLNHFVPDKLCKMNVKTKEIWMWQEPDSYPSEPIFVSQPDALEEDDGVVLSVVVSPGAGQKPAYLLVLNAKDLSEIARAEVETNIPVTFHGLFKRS

[4] = biological target: T1, Retinoid isomerohydrolase (Mus musculus); experiment: In vivo inhibition of RPE65 in BALB/cJ mouse eye by measuring 11-cis-retinal level per eye at 10 mg/kg,ip administrated and measured after 4 hrs of dark adaptation by HPLC analysis; format: functional, organism-based
[5] = biological target: T1, Retinoid isomerohydrolase (Mus musculus); experiment: In vivo inhibition of RPE65 in BALB/cJ mouse eye by measuring retinyl ester level per eye at 10 mg/kg,ip administrated by HPLC analysis; format: functional, organism-based
[6] = biological target: T1, Retinoid isomerohydrolase (Mus musculus); experiment: In vivo inhibition of RPE65 in BALB/cJ mouse eye by measuring 11-cis-retinal level per eye at 10 mg/kg,ip administrated and measured after 24 hrs of dark adaptation by HPLC analysis; format: functional, organism-based
[7] = biological target: T1, Retinoid isomerohydrolase (Mus musculus); experiment: In vivo inhibition of RPE65 in BALB/cJ mouse eye by measuring retinyl ester level per eye at 10 mg/kg,ip administrated and measured after 24 hrs of dark adaptation by HPLC analysis; format: functional, organism-based
[8] = biological target: T1, Retinoid isomerohydrolase (Mus musculus); experiment: In vivo inhibition of RPE65 in BALB/cJ mouse eye by measuring retinyl ester level per eye at 10 mg/kg,ip administrated and measured after 4 hrs of dark adaptation by HPLC analysis; format: functional, organism-based
[9] = biological target: Retinoid isomerohydrolase (Bos taurus) (UniProt Q28175); experiment: Inhibition of RPE65 in bovine microsomes assessed as fold decrease in 11-cis-retinol production at 0.02 to 10 uM incubated for 1 hr by HPLC analysis; details: Microsome, dose 0.02-10 µM
Summary of the method: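 Bovine RPE microsomes in 10 mM BTP pH 7.4 with 1% BSA, 5 mM pyrophosphate and 16.4 µM apo-CRALBP (His-tagged, E. coli-expressed, Ni-purified). Amine in DMF, 0–10 µM final, was preincubated 2 min. All-trans-retinol was added, then 1 h at 37 °C in the dark. Reaction was quenched with methanol and extracted with hexane. 11-cis-retinol was quantified by normal-phase HPLC.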

[10] = Drug concentration in C57BL/6J mouse serum at 10 mg/kg,ip administrated and measured after 1 hr by HPLC-MS analysis; format: ADME, organism-based; details: read-out: Ct
[11] = Drug concentration in C57BL/6J mouse eye assessed per eye at 10 mg/kg,ip administrated and measured after 24 hr by HPLC-MS analysis; format: ADME, organism-based; details: in vivo
[12] = Drug concentration in C57BL/6J mouse eye assessed per eye at 10 mg/kg,ip administrated and measured after 4 hr by HPLC-MS analysis; format: ADME, organism-based; details: in vivo
[13] = Drug concentration in C57BL/6J mouse serum assessed as emixustat concentration at 10 mg/kg,ip administrated and measured after 4 hr by HPLC-MS analysis; format: ADME, organism-based; details: in vivo, read-out: Ct
[14] = Intrinsic clearance in mouse liver microsomes measured upto 60 mins in presence of NADPH by HPLC analysis; format: ADME, Microsome; details: 1 h
[15] = Metabolic stability in mouse liver microsomes assessed as CYP450-mediated metabolism by measuring Km measured upto 60 mins in presence of NADPH by Michaelis-Menten based HPLC analysis; format: ADME, Microsome; details: 1 h
[16] = Metabolic stability in mouse liver microsomes assessed as CYP450-mediated metabolism by measuring initial velocity at 100 uM measured upto 60 mins in presence of NADPH by HPLC analysis; format: ADME, Microsome; details: 1 h
[17] = Metabolic stability in mouse liver microsomes assessed as CYP450-mediated metabolism by measuring initial velocity at 50 uM measured upto 60 mins in presence of NADPH by HPLC analysis; format: ADME, Microsome; details: 1 h
[18] = Drug concentration in C57BL/6J mouse eye assessed as emixustat concentration per eye at 10 mg/kg,ip administrated and measured after 24 hr by HPLC-MS analysis; format: ADME, organism-based; details: in vivo
[19] = Drug concentration in C57BL/6J mouse serum assessed as emixustat concentration at 10 mg/kg,ip administrated and measured after 1 hr by HPLC-MS analysis; format: ADME, organism-based; details: in vivo, read-out: Ct
[20] = Drug concentration in mouse aorta measured after 1 hr by HPLC analysis; format: ADME, tissue-based; details: read-out: Drug uptake
[21] = Metabolic stability in mouse liver microsomes assessed as CYP450-mediated metabolism by measuring initial velocity at 15 uM measured upto 60 mins in presence of NADPH by HPLC analysis; format: ADME, Microsome; details: 1 h
[22] = Drug metabolism in mouse aorta assessed as VAP-1 mediated oxidative deaminated product formation by measuring ACU-5201 metabolite concentration by HPLC analysis; format: ADME, tissue-based
[23] = Drug concentration in mouse aorta measured after 4 hr by HPLC analysis; format: ADME, tissue-based; details: read-out: Drug uptake
[24] = Drug concentration in mouse aorta by HPLC analysis; format: ADME, tissue-based; details: in vitro, read-out: Drug uptake
[25] = Drug metabolism in mouse aorta assessed as VAP-1 mediated oxidative deaminated product formation by measuring ACU-5201 metabolite concentration and measured after 4 hr by HPLC analysis; format: ADME, tissue-based
[26] = Metabolic stability in mouse liver microsomes assessed as CYP450-mediated metabolism by measuring Vmax measured upto 60 mins in presence of NADPH by Michaelis-Menten based HPLC analysis; format: ADME, Microsome; details: 1 h
[27] = Metabolic stability in mouse liver microsomes assessed as CYP450-mediated metabolism by measuring initial velocity at 25 uM measured upto 60 mins in presence of NADPH by HPLC analysis; format: ADME, Microsome; details: 1 h
[28] = Metabolic stability in mouse liver microsomes assessed as CYP450-mediated metabolism by measuring initial velocity at 200 uM measured upto 60 mins in presence of NADPH by HPLC analysis; format: ADME, Microsome; details: 1 h
[29] = Drug metabolism in mouse aorta assessed as VAP-1 mediated oxidative deaminated product formation by measuring ACU-5201 metabolite concentration and measured after 1 hr by HPLC analysis; format: ADME, tissue-based

Sequence of Retinoid isomerohydrolase (Q28175 whole entry): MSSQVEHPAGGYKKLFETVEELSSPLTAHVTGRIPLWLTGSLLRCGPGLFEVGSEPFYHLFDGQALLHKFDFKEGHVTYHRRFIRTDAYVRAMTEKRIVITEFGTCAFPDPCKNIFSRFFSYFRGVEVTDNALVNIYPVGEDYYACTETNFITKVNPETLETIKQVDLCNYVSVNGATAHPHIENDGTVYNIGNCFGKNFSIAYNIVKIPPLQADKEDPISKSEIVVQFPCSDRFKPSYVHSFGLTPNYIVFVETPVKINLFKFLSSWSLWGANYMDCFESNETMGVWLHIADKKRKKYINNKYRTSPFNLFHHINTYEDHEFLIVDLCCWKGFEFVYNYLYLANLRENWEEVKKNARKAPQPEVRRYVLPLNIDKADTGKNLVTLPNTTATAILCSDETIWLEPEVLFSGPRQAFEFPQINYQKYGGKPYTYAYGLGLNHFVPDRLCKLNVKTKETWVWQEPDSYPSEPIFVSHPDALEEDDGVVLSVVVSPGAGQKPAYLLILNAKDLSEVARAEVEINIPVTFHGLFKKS
Sequence of Retinoid isomerohydrolase (Bos taurus) (Q28175 2-533 limits assumed): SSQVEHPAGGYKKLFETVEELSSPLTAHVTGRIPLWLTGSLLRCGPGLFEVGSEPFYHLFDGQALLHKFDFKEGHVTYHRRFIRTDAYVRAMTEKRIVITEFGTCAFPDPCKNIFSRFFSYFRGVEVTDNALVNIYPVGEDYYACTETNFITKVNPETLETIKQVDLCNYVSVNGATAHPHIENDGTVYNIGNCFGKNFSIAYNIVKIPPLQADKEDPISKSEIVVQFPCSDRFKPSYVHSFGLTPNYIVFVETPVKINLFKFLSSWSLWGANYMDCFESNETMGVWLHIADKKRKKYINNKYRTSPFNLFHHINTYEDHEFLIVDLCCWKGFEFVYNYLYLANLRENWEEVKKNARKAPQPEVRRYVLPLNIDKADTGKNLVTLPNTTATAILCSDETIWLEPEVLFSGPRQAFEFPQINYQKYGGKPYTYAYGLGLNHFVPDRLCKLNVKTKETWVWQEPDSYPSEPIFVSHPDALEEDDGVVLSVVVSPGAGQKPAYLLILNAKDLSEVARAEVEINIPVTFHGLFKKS

| Compound | IC50 [1] | inhibition [2] | IC50 ([1]; read-out: IC50) [nM] | Activity [3] [pmol] | Activity [4] [pmol] | Activity [5] [pmol] | Activity [6] [pmol] | Activity [7] [pmol] | Activity [8] [pmol] | also measured |
| --- | --- | --- | --- | --- | --- | --- | --- | --- | --- | --- |
| NC(CCO)c1cccc(OCC2CCCCC2)c1 (configuration not stated) | Not Active | inactive |  |  |  |  |  |  |  |  |
| NC(CO)Cc1cccc(OCC2CCCCC2)c1 (configuration not stated) | Not Active | inactive |  |  |  |  |  |  |  |  |
| NCCC(O)c1ccc(OCC2CCCCC2)cc1 (configuration not stated) |  |  | 8080 |  |  |  |  |  |  |  |
| CC(CN)Cc1cccc(OCC2CCCCC2)c1 (configuration not stated) |  |  | 390 | 17.4 | 323 | 256 | 254 | 85.6 | 112 |  |
| NCCCc1cccc(OCC2CCCCC2)c1 |  |  |  |  |  |  |  |  |  | fold change (FC) [9]: 8 |
| CNCCC(O)c1cccc(OCC2CCCCC2)c1 (configuration not stated) |  |  | 290 | 13.8 | 22.5 | 297 | 202 | 215 | 396 | concentration at 1 h [10]: 0.75 µM; Ct [11]: 0 pmol; Ct [12]: 7.609 pmol; concentration [13]: 0.0795 µM; CLH [14]: 30700 µL/min/mg; Km [15]: 0.039 µM; V0 [16]: 89.82 pmol/min; V0 [17]: 64.21 pmol/min; Ct [18]: 1.329 pmol; concentration [19]: 0.0523 µM; concentration at 1 h [20]: 101 µM; V0 [21]: 23.38 pmol/min; Drug metabolism [22]: 0 µM; concentration at 4 h [23]: 89.1 µM; concentration [24]: 100 µM; Drug metabolism [25]: 3.76 µM; Vmax [26]: 119.5 pmol/min; V0 [27]: 54.17 pmol/min; V0 [28]: 97.45 pmol/min; Drug metabolism [29]: 0.48 µM |
| NC(CO)Cc1ccc(OCC2CCCCC2)cc1 (configuration not stated) | Not Active | inactive |  |  |  |  |  |  |  |  |
| NCCc1cccc(OCC2CCCCC2)c1 |  |  |  | 16 | 393 | 254 | 406 | 65 | 89.5 |  |
| CC(CN)Cc1ccc(F)c(OCC2CCCCC2)c1 (configuration not stated) | Not Active |  |  | 23.5 | 413 | 260 | 398 | 123 | 101 |  |
| CC(CCN)c1cccc(OCC2CCCCC2)c1 (configuration not stated) |  |  |  | 25.6 | 94.4 | 292 | 370 | 124 | 436 | fold change (FC) [9]: 4 |
